Assay results as given in ChEMBL document CHEMBL5653631, “A Potent and Selective ULK1 Inhibitor Suppresses Autophagy and Sensitizes Cancer Cells to Nutrient Stress” (iScience, 2018).
Blank lines part the entries; values can stand above or below the molecule they belong to.

Columns and labels:
[1] = biological target: STE20-like serine/threonine-protein kinase (Homo sapiens) (UniProt Q9H2G2); experiment: Inhibition of human recombinant SLK at 500 nM in presence of ATP by radiometric assay relative to control
[2] = biological target: T1, Serine/threonine-protein kinase Nek2 (Homo sapiens) (UniProt P51955); experiment: Inhibition of human recombinant NEK2 at 500 nM related to control ULK1
T1 sequence (whole entry): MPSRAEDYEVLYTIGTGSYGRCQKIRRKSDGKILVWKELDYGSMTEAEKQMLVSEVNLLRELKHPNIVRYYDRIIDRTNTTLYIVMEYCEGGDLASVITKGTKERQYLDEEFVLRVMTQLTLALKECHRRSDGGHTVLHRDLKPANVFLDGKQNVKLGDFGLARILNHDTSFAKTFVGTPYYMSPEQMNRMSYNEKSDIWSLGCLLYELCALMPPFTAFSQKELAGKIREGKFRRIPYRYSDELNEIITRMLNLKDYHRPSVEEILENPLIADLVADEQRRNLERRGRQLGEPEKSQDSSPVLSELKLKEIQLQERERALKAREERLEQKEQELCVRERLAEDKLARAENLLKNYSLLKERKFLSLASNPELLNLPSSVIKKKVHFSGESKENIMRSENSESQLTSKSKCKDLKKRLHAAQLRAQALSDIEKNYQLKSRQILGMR

[3] = biological target: T2, Ephrin type-B receptor 2 (Homo sapiens) (UniProt P29323); experiment: Inhibition of human recombinant EphB2 at 500 nM related to control ULK1
T2 sequence (whole entry): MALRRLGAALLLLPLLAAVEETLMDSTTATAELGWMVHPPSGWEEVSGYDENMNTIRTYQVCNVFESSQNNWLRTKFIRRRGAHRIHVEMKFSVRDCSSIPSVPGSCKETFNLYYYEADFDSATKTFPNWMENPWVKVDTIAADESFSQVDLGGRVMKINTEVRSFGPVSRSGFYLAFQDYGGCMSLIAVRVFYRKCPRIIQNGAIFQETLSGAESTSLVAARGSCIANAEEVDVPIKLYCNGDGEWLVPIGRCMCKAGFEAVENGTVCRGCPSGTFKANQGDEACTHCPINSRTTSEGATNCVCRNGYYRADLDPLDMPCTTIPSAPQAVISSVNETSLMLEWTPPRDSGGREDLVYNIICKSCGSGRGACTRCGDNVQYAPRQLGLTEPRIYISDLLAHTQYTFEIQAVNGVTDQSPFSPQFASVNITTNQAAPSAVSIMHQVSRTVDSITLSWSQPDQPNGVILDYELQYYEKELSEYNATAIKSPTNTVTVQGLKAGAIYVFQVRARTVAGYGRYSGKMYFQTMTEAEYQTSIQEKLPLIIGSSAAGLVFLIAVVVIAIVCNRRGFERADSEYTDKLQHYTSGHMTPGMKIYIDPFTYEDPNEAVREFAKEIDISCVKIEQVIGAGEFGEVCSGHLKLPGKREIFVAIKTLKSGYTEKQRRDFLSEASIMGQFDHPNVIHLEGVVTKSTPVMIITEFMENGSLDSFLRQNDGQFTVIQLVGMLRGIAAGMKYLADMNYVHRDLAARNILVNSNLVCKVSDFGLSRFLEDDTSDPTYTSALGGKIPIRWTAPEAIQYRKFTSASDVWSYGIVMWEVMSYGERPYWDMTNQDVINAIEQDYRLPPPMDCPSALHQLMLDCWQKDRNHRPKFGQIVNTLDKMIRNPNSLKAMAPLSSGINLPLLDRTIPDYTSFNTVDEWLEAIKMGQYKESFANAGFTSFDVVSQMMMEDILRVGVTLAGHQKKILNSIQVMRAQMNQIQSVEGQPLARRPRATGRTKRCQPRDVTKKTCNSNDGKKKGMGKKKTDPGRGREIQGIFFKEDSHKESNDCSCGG

[4] = biological target: Ribosomal protein S6 kinase alpha-6 (Homo sapiens) (UniProt Q9UK32); experiment: Inhibition of human recombinant RSK4 at 15 nM related to control ULK1
[5] = biological target: Calcium/calmodulin-dependent protein kinase type 1 (Homo sapiens) (UniProt Q14012); experiment: Inhibition of human recombinant CaMK1a at 15 nM in presence of ATP by radiometric assay relative to control
[6] = biological target: Cyclin-dependent kinase-like 1 (Homo sapiens) (UniProt Q00532); experiment: Inhibition of human recombinant CDKL1 at 40 nM related to control ULK1
[7] = biological target: Activated CDC42 kinase 1 (Homo sapiens) (UniProt Q07912); experiment: Inhibition of human recombinant ACK at 40 nM in presence of ATP by radiometric assay relative to control
Summary of the method: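 Panel of 327 recombinant human kinases in radiometric activity assays, each screened in duplicate at a single inhibitor concentration; percent activity remaining relative to vehicle control, percent inhibition taken as 100 minus activity remaining.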

[8] = biological target: Ephrin type-A receptor 2 (Homo sapiens) (UniProt P29317); experiment: Inhibition of human recombinant EphA2 at 40 nM in presence of ATP by radiometric assay relative to control
[9] = biological target: Casein kinase II subunit alpha (Homo sapiens) (UniProt P68400); experiment: Inhibition of human recombinant CK2a1 at 40 nM related to control ULK1
[10] = biological target: T3, Beta-adrenergic receptor kinase 1 (Homo sapiens) (UniProt P25098); experiment: Inhibition of human recombinant BARK1 at 40 nM related to control ULK1
T3 sequence (whole entry): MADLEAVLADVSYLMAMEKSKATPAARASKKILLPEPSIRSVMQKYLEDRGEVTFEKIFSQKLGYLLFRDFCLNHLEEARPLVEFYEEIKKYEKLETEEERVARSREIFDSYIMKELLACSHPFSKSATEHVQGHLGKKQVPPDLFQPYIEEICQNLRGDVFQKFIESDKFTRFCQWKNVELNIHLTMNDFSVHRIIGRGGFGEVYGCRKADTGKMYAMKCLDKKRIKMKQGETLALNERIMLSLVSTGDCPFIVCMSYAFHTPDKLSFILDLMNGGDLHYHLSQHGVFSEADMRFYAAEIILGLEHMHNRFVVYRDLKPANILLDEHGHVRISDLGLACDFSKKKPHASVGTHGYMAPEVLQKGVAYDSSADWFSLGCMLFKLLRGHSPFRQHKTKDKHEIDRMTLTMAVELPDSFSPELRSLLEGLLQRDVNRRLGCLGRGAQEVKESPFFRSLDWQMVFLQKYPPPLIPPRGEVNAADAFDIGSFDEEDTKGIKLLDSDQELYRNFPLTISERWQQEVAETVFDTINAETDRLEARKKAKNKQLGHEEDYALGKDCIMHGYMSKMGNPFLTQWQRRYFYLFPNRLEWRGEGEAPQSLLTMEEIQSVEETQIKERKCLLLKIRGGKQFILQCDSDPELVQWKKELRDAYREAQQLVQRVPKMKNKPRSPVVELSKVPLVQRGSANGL
Summary of the method: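 Radiometric activity assays in a panel of 327 human recombinant kinases, each run in duplicate at one inhibitor concentration. Activity remaining is expressed as percent of vehicle control, and percent inhibition is calculated as 100% minus percent activity remaining.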

Sequence of Cyclin-dependent kinase-like 1 (Homo sapiens) (Q00532 whole entry): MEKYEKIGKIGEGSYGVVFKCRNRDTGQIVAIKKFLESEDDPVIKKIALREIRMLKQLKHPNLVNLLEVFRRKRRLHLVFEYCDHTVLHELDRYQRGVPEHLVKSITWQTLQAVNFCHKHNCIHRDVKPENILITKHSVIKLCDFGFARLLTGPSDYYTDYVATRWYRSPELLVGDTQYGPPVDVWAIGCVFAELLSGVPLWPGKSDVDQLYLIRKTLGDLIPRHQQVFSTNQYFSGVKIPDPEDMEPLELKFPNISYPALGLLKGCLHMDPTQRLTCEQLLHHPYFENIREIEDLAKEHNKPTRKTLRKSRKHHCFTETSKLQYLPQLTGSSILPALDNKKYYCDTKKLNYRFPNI
Sequence of Ephrin type-A receptor 2 (Homo sapiens) (P29317 whole entry): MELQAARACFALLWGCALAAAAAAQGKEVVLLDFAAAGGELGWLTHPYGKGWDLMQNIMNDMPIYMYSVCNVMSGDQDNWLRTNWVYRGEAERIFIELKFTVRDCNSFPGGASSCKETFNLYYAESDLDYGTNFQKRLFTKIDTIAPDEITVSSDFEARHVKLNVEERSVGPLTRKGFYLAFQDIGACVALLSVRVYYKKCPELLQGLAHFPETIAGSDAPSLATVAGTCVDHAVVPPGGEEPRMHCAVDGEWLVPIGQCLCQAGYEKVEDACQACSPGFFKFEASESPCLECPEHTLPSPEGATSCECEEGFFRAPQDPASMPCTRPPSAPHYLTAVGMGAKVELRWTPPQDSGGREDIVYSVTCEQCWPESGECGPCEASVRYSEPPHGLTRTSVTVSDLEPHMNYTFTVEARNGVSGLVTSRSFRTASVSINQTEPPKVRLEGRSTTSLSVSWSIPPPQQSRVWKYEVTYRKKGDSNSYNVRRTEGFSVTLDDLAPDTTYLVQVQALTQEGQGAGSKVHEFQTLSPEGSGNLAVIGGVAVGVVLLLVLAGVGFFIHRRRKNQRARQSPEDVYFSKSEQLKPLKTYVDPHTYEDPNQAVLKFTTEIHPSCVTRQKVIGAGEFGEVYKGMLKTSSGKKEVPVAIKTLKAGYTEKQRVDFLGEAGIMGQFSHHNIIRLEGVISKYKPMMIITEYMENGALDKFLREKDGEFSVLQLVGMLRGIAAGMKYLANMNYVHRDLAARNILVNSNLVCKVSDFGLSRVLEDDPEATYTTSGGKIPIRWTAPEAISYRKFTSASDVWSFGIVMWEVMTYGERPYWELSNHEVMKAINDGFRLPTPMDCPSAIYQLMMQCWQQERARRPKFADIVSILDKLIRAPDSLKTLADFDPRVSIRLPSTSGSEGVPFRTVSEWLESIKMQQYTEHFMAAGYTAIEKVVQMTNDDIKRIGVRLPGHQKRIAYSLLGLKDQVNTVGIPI
Sequence of Activated CDC42 kinase 1 (Homo sapiens) (Q07912 whole entry, looked up): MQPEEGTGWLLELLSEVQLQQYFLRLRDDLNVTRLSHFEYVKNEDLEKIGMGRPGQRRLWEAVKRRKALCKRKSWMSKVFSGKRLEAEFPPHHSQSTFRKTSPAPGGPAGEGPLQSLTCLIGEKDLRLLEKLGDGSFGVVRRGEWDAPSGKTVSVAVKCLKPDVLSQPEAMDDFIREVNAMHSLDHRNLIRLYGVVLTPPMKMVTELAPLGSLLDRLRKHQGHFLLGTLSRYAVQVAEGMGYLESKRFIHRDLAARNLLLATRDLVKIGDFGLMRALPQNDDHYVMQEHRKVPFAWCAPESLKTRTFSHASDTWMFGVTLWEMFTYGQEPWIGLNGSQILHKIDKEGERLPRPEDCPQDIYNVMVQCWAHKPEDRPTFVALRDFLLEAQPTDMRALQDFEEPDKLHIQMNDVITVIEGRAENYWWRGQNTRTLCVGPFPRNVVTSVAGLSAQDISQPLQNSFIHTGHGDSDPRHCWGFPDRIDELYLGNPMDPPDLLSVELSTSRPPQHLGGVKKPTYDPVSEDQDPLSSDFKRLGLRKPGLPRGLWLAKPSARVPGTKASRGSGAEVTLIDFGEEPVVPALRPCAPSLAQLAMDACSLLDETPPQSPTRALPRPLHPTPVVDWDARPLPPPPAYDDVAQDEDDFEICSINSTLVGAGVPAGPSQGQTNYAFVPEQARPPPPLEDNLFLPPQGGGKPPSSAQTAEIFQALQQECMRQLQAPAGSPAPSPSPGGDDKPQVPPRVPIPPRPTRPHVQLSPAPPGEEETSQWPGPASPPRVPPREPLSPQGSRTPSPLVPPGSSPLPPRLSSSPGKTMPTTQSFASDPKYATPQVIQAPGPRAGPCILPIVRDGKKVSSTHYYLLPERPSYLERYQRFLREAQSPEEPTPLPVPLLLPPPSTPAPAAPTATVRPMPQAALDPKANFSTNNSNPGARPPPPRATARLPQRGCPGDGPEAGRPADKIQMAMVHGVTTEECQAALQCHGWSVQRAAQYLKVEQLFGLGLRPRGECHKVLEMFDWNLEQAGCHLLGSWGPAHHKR
Sequence of STE20-like serine/threonine-protein kinase (Homo sapiens) (Q9H2G2 whole entry, looked up): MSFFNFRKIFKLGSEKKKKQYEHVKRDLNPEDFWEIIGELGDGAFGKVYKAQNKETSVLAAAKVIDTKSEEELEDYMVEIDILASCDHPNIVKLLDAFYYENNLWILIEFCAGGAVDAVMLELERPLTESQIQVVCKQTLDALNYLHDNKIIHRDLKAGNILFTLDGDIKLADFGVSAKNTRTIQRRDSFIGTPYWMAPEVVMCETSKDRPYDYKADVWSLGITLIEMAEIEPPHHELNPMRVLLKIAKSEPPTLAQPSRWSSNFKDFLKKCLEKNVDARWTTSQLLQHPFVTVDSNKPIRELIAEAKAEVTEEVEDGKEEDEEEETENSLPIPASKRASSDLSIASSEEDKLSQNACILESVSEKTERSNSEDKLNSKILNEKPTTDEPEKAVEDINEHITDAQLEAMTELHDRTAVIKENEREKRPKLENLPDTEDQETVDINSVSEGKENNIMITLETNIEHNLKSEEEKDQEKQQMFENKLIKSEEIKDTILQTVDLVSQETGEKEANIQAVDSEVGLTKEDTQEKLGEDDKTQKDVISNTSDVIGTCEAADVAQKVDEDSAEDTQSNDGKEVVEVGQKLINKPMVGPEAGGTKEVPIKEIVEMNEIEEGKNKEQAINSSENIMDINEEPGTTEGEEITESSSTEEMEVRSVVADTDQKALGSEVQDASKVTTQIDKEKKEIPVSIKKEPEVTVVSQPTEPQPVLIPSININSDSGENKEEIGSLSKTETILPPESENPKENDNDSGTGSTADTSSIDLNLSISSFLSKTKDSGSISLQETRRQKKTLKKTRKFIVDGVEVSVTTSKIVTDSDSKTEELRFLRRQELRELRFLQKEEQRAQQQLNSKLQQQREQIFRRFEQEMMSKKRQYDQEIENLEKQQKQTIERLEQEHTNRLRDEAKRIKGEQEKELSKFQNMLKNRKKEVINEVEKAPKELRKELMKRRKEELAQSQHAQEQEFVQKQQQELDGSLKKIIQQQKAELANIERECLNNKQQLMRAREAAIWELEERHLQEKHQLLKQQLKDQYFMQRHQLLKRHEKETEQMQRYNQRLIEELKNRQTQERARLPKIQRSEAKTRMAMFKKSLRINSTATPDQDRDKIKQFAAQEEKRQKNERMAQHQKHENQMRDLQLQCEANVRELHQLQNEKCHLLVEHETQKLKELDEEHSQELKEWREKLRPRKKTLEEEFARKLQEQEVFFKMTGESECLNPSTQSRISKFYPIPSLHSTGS
Sequence of Ribosomal protein S6 kinase alpha-6 (Homo sapiens) (Q9UK32 whole entry): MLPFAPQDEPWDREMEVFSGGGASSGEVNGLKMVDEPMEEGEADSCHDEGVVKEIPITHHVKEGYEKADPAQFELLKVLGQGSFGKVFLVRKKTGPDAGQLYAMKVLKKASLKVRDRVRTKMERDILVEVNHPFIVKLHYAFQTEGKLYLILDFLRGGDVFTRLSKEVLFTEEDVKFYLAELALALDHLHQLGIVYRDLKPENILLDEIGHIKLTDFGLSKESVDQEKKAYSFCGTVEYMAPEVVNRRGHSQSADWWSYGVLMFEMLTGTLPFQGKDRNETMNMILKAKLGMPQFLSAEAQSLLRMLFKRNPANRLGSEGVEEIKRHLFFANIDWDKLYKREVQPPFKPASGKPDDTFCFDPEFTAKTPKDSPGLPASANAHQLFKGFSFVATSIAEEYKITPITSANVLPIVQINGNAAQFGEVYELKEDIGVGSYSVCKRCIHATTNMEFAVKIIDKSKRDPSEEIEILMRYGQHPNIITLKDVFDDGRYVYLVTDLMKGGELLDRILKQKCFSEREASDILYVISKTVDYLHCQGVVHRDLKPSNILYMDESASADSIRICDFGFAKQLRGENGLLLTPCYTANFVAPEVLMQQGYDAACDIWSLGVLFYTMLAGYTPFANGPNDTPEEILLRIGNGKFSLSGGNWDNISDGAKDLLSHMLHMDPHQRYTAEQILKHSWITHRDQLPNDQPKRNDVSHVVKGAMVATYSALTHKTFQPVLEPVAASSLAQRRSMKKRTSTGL
Sequence of Calcium/calmodulin-dependent protein kinase type 1 (Homo sapiens) (Q14012 whole entry, looked up): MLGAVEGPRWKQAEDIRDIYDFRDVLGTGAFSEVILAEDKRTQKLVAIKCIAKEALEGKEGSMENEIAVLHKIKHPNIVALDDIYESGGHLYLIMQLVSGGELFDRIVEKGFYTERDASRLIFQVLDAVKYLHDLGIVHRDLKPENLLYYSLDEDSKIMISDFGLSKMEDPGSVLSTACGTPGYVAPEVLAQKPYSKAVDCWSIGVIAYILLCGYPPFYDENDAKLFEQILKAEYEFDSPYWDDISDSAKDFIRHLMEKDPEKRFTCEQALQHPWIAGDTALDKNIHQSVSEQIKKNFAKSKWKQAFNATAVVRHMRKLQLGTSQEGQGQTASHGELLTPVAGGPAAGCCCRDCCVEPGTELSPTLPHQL

- inhibition [1]: 15%
- fold change (FC) [2]: 0
- fold change (FC) [3]: 0.2
Structure (SMILES): CNC(=O)c1ccccc1Oc1nc(Nc2cc(OC)c(OC)c(OC)c2)ncc1Br

- fold change (FC) [4]: 0
- inhibition [5]: 7%
Structure (SMILES): CC(C)[C@H](NC(=O)c1cc(-c2cnn3cc(-c4ccc(OCCN5CCCCC5)cc4)cnc23)cs1)C(F)(F)F

- fold change (FC) [6]: 0.21
- inhibition [7]: 17%
- inhibition [8]: 2%
- fold change (FC) [9]: 0.1
- fold change (FC) [10]: 0.04
Structure (SMILES): O=C(N[C@@H](C1CC1)C(F)(F)F)c1cc(-c2cnn3cc(-c4ccc(F)cc4)cnc23)cs1
